Test results taken from ChEMBL document CHEMBL1145150, “Synthesis and biological activity of nitronyl nitroxide containing peptides” (J Med Chem, 2005).
Residues, ends and D or L forms follow the SMILES beside them. *: point of attachment. X1 = CC1(C)N(O)C(c2ccc(OCC(=O)*)cc2)=[N+]([O-])C1(C)C

Assays:
PC-12 [1] = test: Free radical scavenging activity of compound (12.5 uM) evaluated against hydrogen peroxide in PC12 cells; type: functional, cell-based; conditions: Rattus norvegicus
Method in brief: (§1)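 PC12 cells were grown in DMEM with 10% heat-inactivated horse serum, 5% FBS and 1.0 mM pyruvate at 37 °C and 5% CO₂. Cells were seeded at 20 000/well on poly-L-lysine and attached 24 h, then pretreated 1 h with 12.5–200 µM compound. Insults were: NO, 2 mM nitroprusside for 2 h, then 14 h in fresh medium; H₂O₂, 1 mM for 1 h; OH, 1 mM H₂O₂/30 µM Fe(II) for 1 h. Survival was read by MTT.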

Oryctolagus cuniculus [2] = organism: Oryctolagus cuniculus; test: Effect (0.8 ug) on euglobulin clot lysis time determined using rabbit euglobulin; type: functional
Method in brief: (§2)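 Rabbit plasma was diluted 1:20 in distilled water and precipitated at pH 5.7 with 0.25% acetic acid for 30 min at 4 °C. It was spun at 2000g for 15 min, and the euglobulin pellet was resuspended to the original plasma volume in 50 mM sodium barbiturate buffer (pH 7.8; 1.66 mM CaCl₂, 0.68 mM MgCl₂, 93.96 mM NaCl). Saline, urokinase or test agent was added to the clots, and time to clot lysis was read in a microplate.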

Rattus norvegicus [3] = test: Thrombolytic activity (10.0 umol/kg) expressed as the reduction of thrombus mass determined in male wistar rats; type: functional
Method in brief: (§3)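 Male Wistar rats (200–300 g) were anesthetized with pentobarbital sodium (80.0 mg/kg i.p.). A steel helix was left for 15 min in 1.0 mL of carotid blood, then weighed. It was placed in a heparin-filled (50 IU/mL) polyethylene shunt into the left jugular vein. Heparin and then the test agent were injected through the shunt. Blood circulated 90 min, the helix was reweighed, and thrombus mass reduction was recorded (ANOVA).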

PC-12 [4] = test: Free radical scavenging activity of compound (12.5 uM) evaluated against nitric oxide in PC12 cells; type: functional, cell-based; conditions: Rattus norvegicus; method in brief: as §1
Rattus norvegicus [5] = organism: Rattus norvegicus; test: Concentration of compound (1 uM) required to inhibit acetylcholine-induced vasorelaxation of rat aortic strip relative to control; type: functional, Aorta
PC-12 [6] = test: Free radical scavenging activity of compound (12.5 uM) evaluated against OH in PC12 cells; type: functional, cell-based; conditions: Rattus norvegicus; method in brief: as §1
Oryctolagus cuniculus [7] = organism: Oryctolagus cuniculus; test: Fibrinolytic activity (0.8 ug) determined in fibrinogen-agarose mixture coagulated with […] of thrombin; type: functional
Method in brief: (§4)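 Plates were cast from equal volumes of 0.3% rabbit fibrinogen and 0.95% agarose, both in 50 mM sodium barbiturate buffer (pH 7.8), clotted with thrombin (100 IU/mL) and held 30 min at 4 °C. Wells 5 mm across were punched and loaded with 30 µL of saline, urokinase or test agent. Fibrinolysis was expressed as lysis area.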

Oryctolagus cuniculus [8] = organism: Oryctolagus cuniculus; test: Fibrinolytic activity (1.4 ug) determined in fibrinogen-agarose mixture coagulated with […] of thrombin; type: functional; method in brief: as §4
Oryctolagus cuniculus [9] = organism: Oryctolagus cuniculus; test: Effect (1.4 ug) on euglobulin clot lysis time determined using rabbit euglobulin; type: functional; method in brief: as §2
Rattus norvegicus [10] = organism: Rattus norvegicus; test: Concentration of compound (1 umol/L) required to inhibit acetylcholine-induced vasorelaxation of rat aortic strip relative to control; type: functional, Aorta
Oryctolagus cuniculus [11] = organism: Oryctolagus cuniculus; test: Fibrinolytic activity (0.2 ug) determined in fibrinogen-agarose mixture coagulated with […] of thrombin; type: functional; method in brief: as §4
Oryctolagus cuniculus [12] = organism: Oryctolagus cuniculus; test: Fibrinolytic activity (0.4 ug) determined in fibrinogen-agarose mixture coagulated with […] of thrombin; type: functional; method in brief: as §4
PC-12 [13] = test: Free radical scavenging activity of compound (25 uM) evaluated against OH in PC12 cells; type: functional, cell-based; conditions: Rattus norvegicus; method in brief: as §1
Rattus norvegicus [14] = test: Thrombolytic activity (15.0 umol/kg) expressed as the reduction of thrombus mass determined in male wistar rats; type: functional; method in brief: as §3
Rattus norvegicus [15] = test: Thrombolytic activity (5.0 umol/kg) expressed as the reduction of thrombus mass determined in male wistar rats; type: functional; method in brief: as §3
Rattus norvegicus [16] = organism: Rattus norvegicus; test: Concentration of compound (0.01 umol/L) required to inhibit acetylcholine-induced vasorelaxation of rat aortic strip relative to control; type: functional, Aorta
PC-12 [17] = test: Free radical scavenging activity of compound (25 uM) evaluated against […] in PC12 cells; type: functional, cell-based; conditions: Rattus norvegicus
Oryctolagus cuniculus [18] = organism: Oryctolagus cuniculus; test: Effect (1.1 ug) on euglobulin clot lysis time determined using rabbit euglobulin; type: functional; method in brief: as §2
PC-12 [19] = test: Free radical scavenging activity of compound (25 uM) evaluated against hydrogen peroxide in PC12 cells; type: functional, cell-based; conditions: Rattus norvegicus; method in brief: as §1
Oryctolagus cuniculus [20] = organism: Oryctolagus cuniculus; test: Effect (0.6 ug) on euglobulin clot lysis time determined using rabbit euglobulin; type: functional; method in brief: as §2
Rattus norvegicus [21] = organism: Rattus norvegicus; test: Concentration of compound (0.1 umol/L) required to inhibit acetylcholine-induced vasorelaxation of rat aortic strip relative to control; type: functional, Aorta
Oryctolagus cuniculus [22] = organism: Oryctolagus cuniculus; test: Effect (2.2 ug) on euglobulin clot lysis time determined using rabbit euglobulin; type: functional; method in brief: as §2
Oryctolagus cuniculus [23] = organism: Oryctolagus cuniculus; test: Effect (1.3 ug) on euglobulin clot lysis time determined using rabbit euglobulin; type: functional; method in brief: as §2
Oryctolagus cuniculus [24] = organism: Oryctolagus cuniculus; test: Fibrinolytic activity (1.3 ug) determined in fibrinogen-agarose mixture coagulated with […] of thrombin; type: functional; method in brief: as §4

Q: Which EC50 (PC-12 [1]) does the source give for `CC1(C)N(O)C(c2ccc(OCC(=O)O)cc2)=[N+]([O-])C1(C)C` here?
A: 30.2 µM

Q: And the ECLT (Oryctolagus cuniculus [2])?
A: 218.56 min

Q: And the Reduction (Rattus norvegicus [3])?
A: 15.89 mg

Q: And the EC50 (PC-12 [4])?
A: 91.2 µM

Q: What about the Inhibition (Rattus norvegicus [5]) of the same compound?
A: 99.2%

Q: What about the EC50 (PC-12 [6]) of the same compound?
A: 99.9 µM

Q: And the Lysis area (Oryctolagus cuniculus [7])?
A: 23.96 mm.mm

Q: How did the Reduction (Rattus norvegicus [3]) turn out when `C[C@H](N)C(=O)N[C@@H](CCCN=C(N)N)C(=O)N1CCC[C@H]1C(=O)N[C@@H](C)C(=O)N[C@@H](CCCCN)C(=O)O` (H-ARPAK-OH) was run?
A: 18.54 mg

Q: What about the Lysis area (Oryctolagus cuniculus [8]) of the same compound?
A: 212.78 mm.mm

Q: And the ECLT (Oryctolagus cuniculus [9])?
A: 96.38 min

Q: What about the Inhibition (Rattus norvegicus [10]) of the same compound?
A: 9.5%

Q: Which Lysis area (Oryctolagus cuniculus [11]) does the source give for `C[C@H](NC(=O)COc1ccc(C2=[N+]([O-])C(C)(C)C(C)(C)N2O)cc1)C(=O)N[C@@H](CCCN=C(N)N)C(=O)N1CCC[C@H]1C(=O)N[C@@H](C)C(=O)N[C@@H](CCCCN)C(=O)O` (X1-ARPAK-OH) here?
A: 172.33 mm.mm

Q: And the Lysis area (Oryctolagus cuniculus [12])?
A: 194.54 mm.mm

Q: And the EC50 (PC-12 [13])?
A: 98.1 µM

Q: And the Reduction (Rattus norvegicus [3])?
A: 19.91 mg

Q: And the Reduction (Rattus norvegicus [14])?
A: 26.88 mg

Q: What about the Reduction (Rattus norvegicus [15]) of the same compound?
A: 16.27 mg

Q: And the Inhibition (Rattus norvegicus [16])?
A: 66.8%

Q: And the EC50 (PC-12 [17])?
A: 89.1 µM

Q: And the ECLT (Oryctolagus cuniculus [18])?
A: 123.32 min

Q: What about the EC50 (PC-12 [19]) of the same compound?
A: 28.1 µM

Q: What about the Inhibition (Rattus norvegicus [10]) of the same compound?
A: 92.9%

Q: What about the Lysis area (Oryctolagus cuniculus [7]) of the same compound?
A: 215.23 mm.mm

Q: And the ECLT (Oryctolagus cuniculus [20])?
A: 145.61 min

Q: And the Inhibition (Rattus norvegicus [21])?
A: 78.6%

Q: What about the ECLT (Oryctolagus cuniculus [22]) of the same compound?
A: 104.12 min

Q: Which ECLT (Oryctolagus cuniculus [23]) does the source give for `C[C@H](NC(=O)[C@@H]1CCCN1C(=O)[C@H](CCCN=C(N)N)NC(=O)CN)C(=O)N[C@@H](CCCCN)C(=O)O` (H-GRPAK-OH) here?
A: 91.09 min

Q: And the Reduction (Rattus norvegicus [3])?
A: 25.82 mg

Q: What about the Lysis area (Oryctolagus cuniculus [24]) of the same compound?
A: 230.54 mm.mm

Q: What about the Inhibition (Rattus norvegicus [10]) of the same compound?
A: 9.2%
